The nature of series [1]: Pharmacokinetic study, single i.v. injection. In kind it is in vivo, Wistar rats. The following applies: male, Wistar, rat, plasma, iv, 10 mg/kg.
Series [2] concerns IL-2, IL-6, IL-1β, caspase-9. The experiment in a line: Proinflammatory cytokines and caspase-9 by ELISA. The class given is in vivo, Wistar rats. The following applies: DEN-induced rats. In outline: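 IL-2, IL-6, IL-1β and caspase-9 were measured in hepatic tissue of DEN-induced HCC rats using commercial ELISA kits per manufacturer's instructions.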
A general note: An ELISA detects its analyte on a solid surface through an enzyme-linked reagent.

Series [3] in a line: In-vitro drug release, dialysis bag diffusion method. The following applies: PBS pH 7.4. The class given is physicochemical. In outline:
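Dialysis bag (MW 12,500 Da, ~2.4 nm pores), pre-soaked 24 h in pH 7.4 PBS, filled with 2 mL drug-loaded lipid-carrier dispersion and sealed. Suspended in 100 mL pH 7.4 PBS at 37 ± 1°C under sink conditions, agitated at 100 rpm for 48 h.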

Usually AUC(0-inf) stands for total exposure, with the tail of the curve extrapolated. One may read the AUC(0-t) as the area under the concentration-time curve up to a stated or last time point. Read a low AUC(0-t) as less exposure. A word on the Cmax: it is the peak of the concentration-time curve. As usually defined, the MRT inf is a mean duration of stay, worked out from the concentration-time curve. The term half-life denotes the time in which the quantity being followed falls by half. As to `COc1cc2ncnc(Nc3ccc(F)c(Cl)c3)c2cc1OCCCN1CCOCC1` [Gefitinib], in series [1], the AUC(0-inf) was 41.1 ± 13.2 µg·h/mL, the AUC(0-t) came to 33.3 ± 9.55 µg·h/mL, the Cmax amounted to 7.82 ± 1.14 µg/mL and the mean residence time (MRT inf) was determined as 12.2 ± 2 h. For the same molecule, the half-life in series [1] is 7.66 ± 1.7 h. Moreover, the “caspase 9 levels” value in series [2] is reported as “increased significantly”. In series [3] (48 hours), the GF release stood at 95.63 ± 4.04%. In addition, the GF released result in series [3] (within 4 hours) is recorded as “approximately 80%”.

The values above are taken from article PMC10693281 (International Journal of Nanomedicine, 2023).
